Source: ChEMBL document CHEMBL5653623 (J Pharmacol Exp Ther, 2015)
Calls of active or inactive are those of the source. The calls are words filed in the database; no cut-off is given here.

How the values were obtained:
[1] = test system: Mus musculus; test: Effect on behavioral changes in 8 weeks old MitoPark mouse striatum assessed as TH level at 30 mg/kg/day administered for 3 weeks by […] relative to control; format: functional
[2] = biological target: Leucine-rich repeat serine/threonine-protein kinase 2 (Mus musculus) (UniProt Q5S006); test: In vivo inhibition of LRRK2 in C57Bl/6 mouse brain assessed as reduction in pSer935 LRRK2 at 30 mg/kg administered for 11 days and measured for 4 to 24 hrs by Western blotting analysis; format: functional, organism-based; details: time 11.0 day
Procedure, shortened: (§1)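 Male C57Bl/6 mice, singly housed on a reversed light cycle. Fed drug diet targeted to 3, 10, 30, 60 or 120 mg/kg/day (assuming 3 g/day intake), or untreated diet, for 11 days. Killed 4, 8 or 24 h after dark-cycle onset, n = 5 per group. Cortex immunoblotted for pSer935/total LRRK2 and total LRRK2/GAPDH. Total LRRK2 detected with MJFF2 antibody.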

[3] = biological target: T1, Dual specificity protein kinase TTK (Homo sapiens, UniProt P33981); test: Inhibition of TTK (unknown origin)
T1 sequence (P33981 whole entry): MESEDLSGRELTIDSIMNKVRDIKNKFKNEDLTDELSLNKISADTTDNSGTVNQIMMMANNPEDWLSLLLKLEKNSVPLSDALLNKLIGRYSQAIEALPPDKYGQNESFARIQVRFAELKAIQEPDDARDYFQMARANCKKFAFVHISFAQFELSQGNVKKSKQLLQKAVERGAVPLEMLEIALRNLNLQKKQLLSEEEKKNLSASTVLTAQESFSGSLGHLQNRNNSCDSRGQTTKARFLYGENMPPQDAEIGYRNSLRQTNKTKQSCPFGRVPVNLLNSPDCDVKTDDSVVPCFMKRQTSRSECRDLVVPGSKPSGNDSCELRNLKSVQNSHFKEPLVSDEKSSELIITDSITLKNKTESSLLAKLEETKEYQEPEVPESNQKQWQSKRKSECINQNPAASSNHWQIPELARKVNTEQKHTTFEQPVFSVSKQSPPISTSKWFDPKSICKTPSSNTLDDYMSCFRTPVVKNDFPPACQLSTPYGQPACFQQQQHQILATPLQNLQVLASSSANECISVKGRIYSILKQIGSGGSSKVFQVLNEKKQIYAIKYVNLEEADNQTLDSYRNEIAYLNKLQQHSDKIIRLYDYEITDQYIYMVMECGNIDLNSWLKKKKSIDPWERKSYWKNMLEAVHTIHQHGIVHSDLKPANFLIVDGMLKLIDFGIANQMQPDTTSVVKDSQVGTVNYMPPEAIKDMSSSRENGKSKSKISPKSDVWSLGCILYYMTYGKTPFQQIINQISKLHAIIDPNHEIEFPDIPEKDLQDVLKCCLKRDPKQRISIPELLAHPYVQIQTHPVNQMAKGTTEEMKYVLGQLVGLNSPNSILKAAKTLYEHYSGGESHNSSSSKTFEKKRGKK

[4] = test system: Mus musculus; test: Effect on behavioral phenotype in MitoPark mouse at baseline assessed as higher rearing behavior at 30 mg/kg/day administered for 3 weeks and measured after 60 mins; format: functional, organism-based
Procedure, shortened: (§2)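 MitoPark mice, 5 weeks old, were allocated by baseline 60-min LMA to untreated diet or diet targeting 30 mg/kg/day (reformulated every 3 weeks). Wild-type littermates received vehicle diet. Body weight and food intake were recorded weekly. 60-min LMA (distance, rearing) was run at 8, 11, 14 and 17 weeks of age.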

[5] = biological target: Leucine-rich repeat serine/threonine-protein kinase 2 (Mus musculus) (UniProt Q5S006); test: In vivo inhibition of LRRK2 in C57Bl/6 mouse kidney assessed as total LRRK2 protein level administered for 11 days and measured after 4 hrs by Western blotting analysis; format: functional, organism-based; details: dose 3-120 mg/kg, time 11.0 day
Procedure, shortened: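 Same 11-day in-diet design in male C57Bl/6 mice: 3-120 mg/kg/day or untreated diet, killed 4, 8 or 24 h after dark-cycle onset, n = 5 per group. Kidneys dissected for Western blot of pSer935 and total LRRK2, with total LRRK2 detected by MJFF-2 antibody.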

[6] = biological target: Leucine-rich repeat serine/threonine-protein kinase 2 (Mus musculus) (UniProt Q5S006); test: In vivo inhibition of LRRK2 in C57Bl/6 mouse brain assessed as total LRRK2 protein level at 3 to 120 mg/kg administered for 11 days and measured for 4 to 24 hrs by Western blotting analysis; format: functional, organism-based; details: dose 3-120 mg/kg, time 11.0 day; procedure, shortened: as §1
[7] = Tmax in C57Bl/6 mouse at 10 mg/kg, po measured after 480 mins by LC-MS/MS analysis; format: ADME, organism-based; details: in vivo
Procedure, shortened: (§3)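 Male C57Bl/6 mice (20-25 g) given a single IV dose (2 mg/kg) or oral dose (10 mg/kg). Blood was sampled at 5, 15, 30, 60, 120, 240, 360 and 480 min and plasma prepared by centrifugation. Plasma drug levels were measured by LC/MS/MS. Values are mean (CV%), N=3.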

[8] = test system: Mus musculus; test: Effect on food intake in MitoPark mouse at 30 mg/kg administered for 15 weeks; format: functional, organism-based; procedure, shortened: as §2
[9] = AUC in C57Bl/6 mouse at 2 mg/kg, iv measured after 480 mins by LC-MS/MS analysis; format: ADME, organism-based; details: in vivo; procedure, shortened: as §3
[10] = Toxicity in C57Bl/6 mouse assessed as lower food intake measured after 1 to 3 days; details: in vivo, time 1-3 day
Procedure, shortened: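 Male C57Bl/6 mice, singly housed on a reversed 12 h light cycle, were fed diet formulated to give 3, 10, 30, 60 or 120 mg/kg/day (assumes 3 g/day intake) or untreated diet for 11 days. Body weight and food intake were monitored. Spontaneous locomotion and rearing were recorded over 60 min. On day 11, mice were euthanized 4, 8 or 24 h after dark onset and plasma and brain drug levels measured; n = 5 per group.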

[11] = biological target: Leucine-rich repeat serine/threonine-protein kinase 2 (Mus musculus) (UniProt Q5S006); test: In vivo inhibition of LRRK2 in 20 weeks old MitoPark mouse lung assessed as reduction in pSer935 LRRK2 level at 30 mg/kg/day administered for 15 weeks by Western blotting analysis; format: functional, organism-based
Procedure, shortened: (§4)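 MitoPark mice on drug-containing diet targeted to 30 mg/kg/day from 5 weeks of age, with the diet reformulated every 3 weeks to hold the target. Untreated-diet MitoPark and wild-type littermate controls. Killed by CO2 at 20 weeks of age. Lung and kidney taken from 5 mice per group for pSer935 and total LRRK2 immunoblots.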

[12] = test system: Mus musculus; test: Effect on behavioral changes in 8 weeks old MitoPark mouse striatum assessed as DOPAC level at 30 mg/kg/day administered for 3 weeks by HPLC analysis; format: functional
Procedure, shortened: (§5)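 Striatum from MitoPark mice on diet targeting 30 mg/kg/day or vehicle diet (wild-type littermate controls) was homogenized by sonication in 0.1 M acid at 0.1 g/mL. Samples were held 60 min at 4 °C and centrifuged. Dopamine, DOPAC and HVA were measured by HPLC with electrochemical detection against a 3,4-DHBA internal standard and standard curves. Mean ± SEM.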

[13] = biological target: Leucine-rich repeat serine/threonine-protein kinase 2 (Mus musculus) (UniProt Q5S006); test: In vivo inhibition of LRRK2 in 20 weeks old MitoPark mouse kidney assessed as reduction in total LRRK2 protein level at 30 mg/kg/day administered for 15 weeks by Western blotting analysis; format: functional, organism-based; procedure, shortened: as §4
[14] = test system: Mus musculus; test: Effect on body weight in MitoPark mouse at 30 mg/kg administered for 15 weeks; format: functional, organism-based; procedure, shortened: as §2
[15] = biological target: Dual specificity protein kinase CLK2 (Homo sapiens, UniProt P49760); test: Inhibition of CLK2 (unknown origin)
[16] = test system: Mus musculus; test: Effect on behavioral changes in 14 weeks old MitoPark mouse striatum assessed as HVA level at 30 mg/kg/day by HPLC analysis; format: functional; procedure, shortened: as §5

Chain of Leucine-rich repeat serine/threonine-protein kinase 2 (Mus musculus) (Q5S006 whole entry): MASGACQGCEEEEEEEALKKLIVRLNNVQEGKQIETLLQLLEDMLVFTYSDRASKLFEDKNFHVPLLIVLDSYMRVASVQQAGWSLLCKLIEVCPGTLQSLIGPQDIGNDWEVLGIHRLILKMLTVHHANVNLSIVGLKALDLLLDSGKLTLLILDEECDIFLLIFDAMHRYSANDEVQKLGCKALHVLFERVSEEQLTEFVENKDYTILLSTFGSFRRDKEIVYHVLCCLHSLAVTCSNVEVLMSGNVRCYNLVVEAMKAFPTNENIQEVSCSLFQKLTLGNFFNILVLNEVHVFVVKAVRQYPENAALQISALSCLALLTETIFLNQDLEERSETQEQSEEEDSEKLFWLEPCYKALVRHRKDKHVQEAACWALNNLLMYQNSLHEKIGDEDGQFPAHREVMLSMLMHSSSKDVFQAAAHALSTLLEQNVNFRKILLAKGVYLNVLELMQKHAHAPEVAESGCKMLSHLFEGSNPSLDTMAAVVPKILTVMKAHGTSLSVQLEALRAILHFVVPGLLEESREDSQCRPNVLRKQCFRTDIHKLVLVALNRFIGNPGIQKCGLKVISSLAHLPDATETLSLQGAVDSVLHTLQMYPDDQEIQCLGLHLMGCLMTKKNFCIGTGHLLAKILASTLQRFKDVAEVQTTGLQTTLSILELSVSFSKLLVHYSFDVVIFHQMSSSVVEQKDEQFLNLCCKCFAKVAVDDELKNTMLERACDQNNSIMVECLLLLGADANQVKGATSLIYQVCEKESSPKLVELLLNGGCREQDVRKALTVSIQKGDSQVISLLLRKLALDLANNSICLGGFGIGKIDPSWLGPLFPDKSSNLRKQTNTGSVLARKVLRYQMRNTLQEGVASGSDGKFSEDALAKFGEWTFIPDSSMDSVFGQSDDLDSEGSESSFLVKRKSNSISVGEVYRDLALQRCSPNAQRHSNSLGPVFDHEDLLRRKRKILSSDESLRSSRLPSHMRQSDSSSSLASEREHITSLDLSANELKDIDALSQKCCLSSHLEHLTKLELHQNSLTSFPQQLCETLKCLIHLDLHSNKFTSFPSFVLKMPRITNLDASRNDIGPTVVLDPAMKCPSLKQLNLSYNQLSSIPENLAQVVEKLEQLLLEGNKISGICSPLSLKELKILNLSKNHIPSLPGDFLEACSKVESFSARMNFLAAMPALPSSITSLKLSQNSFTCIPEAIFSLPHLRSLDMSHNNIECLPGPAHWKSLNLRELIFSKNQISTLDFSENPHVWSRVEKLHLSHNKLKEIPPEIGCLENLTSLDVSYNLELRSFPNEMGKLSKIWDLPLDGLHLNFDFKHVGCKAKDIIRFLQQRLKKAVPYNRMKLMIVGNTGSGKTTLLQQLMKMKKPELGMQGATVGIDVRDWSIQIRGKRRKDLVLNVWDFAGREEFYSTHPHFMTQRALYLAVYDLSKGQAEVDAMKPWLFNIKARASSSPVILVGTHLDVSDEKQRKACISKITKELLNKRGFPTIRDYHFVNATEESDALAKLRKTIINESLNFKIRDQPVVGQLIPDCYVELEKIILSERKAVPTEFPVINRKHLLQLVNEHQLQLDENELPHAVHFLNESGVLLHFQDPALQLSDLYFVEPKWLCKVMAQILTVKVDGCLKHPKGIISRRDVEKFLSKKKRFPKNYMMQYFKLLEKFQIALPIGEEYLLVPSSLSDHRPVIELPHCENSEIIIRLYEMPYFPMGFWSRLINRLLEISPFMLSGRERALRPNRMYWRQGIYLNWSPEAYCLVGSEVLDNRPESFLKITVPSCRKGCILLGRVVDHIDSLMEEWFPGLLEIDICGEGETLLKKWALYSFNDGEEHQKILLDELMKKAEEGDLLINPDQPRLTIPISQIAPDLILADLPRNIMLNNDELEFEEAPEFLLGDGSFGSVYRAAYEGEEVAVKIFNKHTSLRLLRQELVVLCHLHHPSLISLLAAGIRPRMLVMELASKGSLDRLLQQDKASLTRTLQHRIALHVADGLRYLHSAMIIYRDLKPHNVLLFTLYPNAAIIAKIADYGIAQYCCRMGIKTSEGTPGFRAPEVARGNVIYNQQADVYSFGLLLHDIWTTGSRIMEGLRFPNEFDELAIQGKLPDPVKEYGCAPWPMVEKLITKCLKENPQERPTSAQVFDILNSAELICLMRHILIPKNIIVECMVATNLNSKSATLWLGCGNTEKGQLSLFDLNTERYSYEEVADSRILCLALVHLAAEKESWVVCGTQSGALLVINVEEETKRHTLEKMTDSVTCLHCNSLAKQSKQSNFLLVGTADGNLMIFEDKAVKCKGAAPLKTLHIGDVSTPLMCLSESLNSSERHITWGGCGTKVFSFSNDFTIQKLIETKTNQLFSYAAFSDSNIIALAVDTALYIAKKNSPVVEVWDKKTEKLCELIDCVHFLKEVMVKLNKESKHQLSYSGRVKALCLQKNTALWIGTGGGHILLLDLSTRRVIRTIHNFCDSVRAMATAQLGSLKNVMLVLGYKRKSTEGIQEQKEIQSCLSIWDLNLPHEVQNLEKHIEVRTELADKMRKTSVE
Chain of Dual specificity protein kinase CLK2 (P49760 whole entry): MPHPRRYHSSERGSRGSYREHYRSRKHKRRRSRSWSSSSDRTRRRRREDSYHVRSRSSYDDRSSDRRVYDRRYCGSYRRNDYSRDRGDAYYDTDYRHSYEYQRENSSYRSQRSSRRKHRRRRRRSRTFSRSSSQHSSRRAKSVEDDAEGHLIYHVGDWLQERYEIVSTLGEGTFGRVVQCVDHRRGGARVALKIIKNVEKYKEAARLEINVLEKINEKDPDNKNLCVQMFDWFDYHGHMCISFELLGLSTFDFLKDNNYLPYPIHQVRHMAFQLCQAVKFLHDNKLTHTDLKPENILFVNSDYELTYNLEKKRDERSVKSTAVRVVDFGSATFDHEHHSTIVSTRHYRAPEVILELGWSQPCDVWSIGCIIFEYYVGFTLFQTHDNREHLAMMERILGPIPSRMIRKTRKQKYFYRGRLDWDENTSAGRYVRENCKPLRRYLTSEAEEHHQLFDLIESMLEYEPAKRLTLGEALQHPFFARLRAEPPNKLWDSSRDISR

C[C@@H]1CN(c2cc(-c3n[nH]c4ccc(OC5(C)CC5)cc34)ncn2)C[C@H](C)O1 [MLi-2]
Activity [1]: 49.89%
inhibition [2]: Active
IC50 [3]: 935 nM
Activity [4]: Active
inhibition [5]: Dose-Dependent Effect
inhibition [6]: inactive
Tmax [7]: 45 min
Activity [8]: inactive
AUC at 8 h [9]: 0.664 µM·h
Activity [10]: Toxic
inhibition [11]: Active
Activity [12]: 8966 ng/g
inhibition [13]: Active
Activity [14]: inactive
IC50 [15]: 605 nM
Activity [16]: 323.7 ng/g
